Active and inactive are the calls of the source. No cut-off for these calls is given here.
Columns and labels:
[1] = test system: A-431; assay: Cytotoxicity against human A431 cells assessed as reduction in cell growth at 10 uM incubated for 72 hrs by MTT assay relative to control; format: functional; details: A-431, 72 h, read-out: GI
Outline: (§1)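 Cells grown in DMEM with 10% FBS and penicillin-streptomycin at 37 °C, 5% CO2, seeded at 3000 cells/well and attached overnight. Screening series given at 1, 3, 10, 100 μM; follow-up agent at 100 nM–3 μM; both 72 h, with 0.1% DMSO vehicle. MTT (5 mg/mL stock) added for 3 h at 37 °C, formazan dissolved in DMSO, absorbance read at 570 nm. Viability expressed as % of DMSO-treated wells from replicates.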

[2] = test system: MCF7; assay: Cytotoxicity against human MCF7 cells assessed as reduction in cell growth at 100 uM incubated for 72 hrs by MTT assay relative to control; format: functional; details: MCF7, 72 h, read-out: GI; outline: as §1
[3] = test system: HeLa; assay: Cytotoxicity against human HeLa cells assessed as reduction in cell growth at 30 uM incubated for 72 hrs by MTT assay relative to control; format: functional; details: read-out: GI
[4] = test system: A-375; assay: Cytotoxicity against human A375 cells assessed as reduction in cell growth incubated for 72 hrs by MTT assay; format: functional, cell-based; details: A-375, 72 h; outline: as §1
[5] = test system: HeLa; assay: Cytotoxicity against human HeLa cells assessed as reduction in cell growth at 3 uM incubated for 72 hrs by MTT assay relative to control; format: functional; details: read-out: GI; outline: as §1
[6] = test system: HeLa; assay: Cytotoxicity against human HeLa cells assessed as reduction in cell growth at 1 uM incubated for 72 hrs by MTT assay relative to control; format: functional; details: read-out: GI; outline: as §1
[7] = test system: A-375; assay: Cytotoxicity against human A375 cells assessed as reduction in cell growth at 1 uM incubated for 72 hrs by MTT assay relative to control; format: functional; details: A-375, 72 h, read-out: GI; outline: as §1
[8] = test system: A-375; assay: Cytotoxicity against human A375 cells assessed as reduction in cell growth at 100 uM incubated for 72 hrs by MTT assay relative to control; format: functional; details: A-375, 72 h, read-out: GI; outline: as §1
[9] = test system: A-431; assay: Cytotoxicity against human A431 cells assessed as reduction in cell growth incubated for 72 hrs by MTT assay; format: functional, cell-based; details: A-431, 72 h; outline: as §1
[10] = test system: MCF7; assay: Cytotoxicity against human MCF7 cells assessed as reduction in cell growth incubated for 72 hrs by MTT assay; format: functional, cell-based; details: MCF7, 72 h; outline: as §1
[11] = test system: A-431; assay: Cytotoxicity against human A431 cells assessed as reduction in cell growth at 3 uM incubated for 72 hrs by MTT assay relative to control; format: functional; details: A-431, 72 h, read-out: GI; outline: as §1
[12] = test system: MCF7; assay: Cytotoxicity against human MCF7 cells assessed as reduction in cell growth at 30 uM incubated for 72 hrs by MTT assay relative to control; format: functional; details: MCF7, 72 h, read-out: GI
[13] = test system: HeLa; assay: Cytotoxicity against human HeLa cells assessed as reduction in cell growth incubated for 72 hrs by MTT assay; format: functional, cell-based; outline: as §1
[14] = test system: MCF7; assay: Cytotoxicity against human MCF7 cells assessed as reduction in cell growth at 1 uM incubated for 72 hrs by MTT assay relative to control; format: functional; details: MCF7, 72 h, read-out: GI; outline: as §1
[15] = test system: A-431; assay: Cytotoxicity against human A431 cells assessed as reduction in cell growth at 30 uM incubated for 72 hrs by MTT assay relative to control; format: functional; details: A-431, 72 h, read-out: GI
[16] = test system: MCF7; assay: Cytotoxicity against human MCF7 cells assessed as reduction in cell growth at 10 uM incubated for 72 hrs by MTT assay relative to control; format: functional; details: MCF7, 72 h, read-out: GI; outline: as §1
[17] = test system: HeLa; assay: Cytotoxicity against human HeLa cells assessed as reduction in cell growth at 100 uM incubated for 72 hrs by MTT assay relative to control; format: functional; details: read-out: GI; outline: as §1
[18] = test system: A-375; assay: Cytotoxicity against human A375 cells assessed as reduction in cell growth at 3 uM incubated for 72 hrs by MTT assay relative to control; format: functional; details: A-375, 72 h, read-out: GI; outline: as §1
[19] = test system: MCF7; assay: Cytotoxicity against human MCF7 cells assessed as reduction in cell growth at 3 uM incubated for 72 hrs by MTT assay relative to control; format: functional; details: MCF7, 72 h, read-out: GI; outline: as §1
[20] = test system: A-375; assay: Cytotoxicity against human A375 cells assessed as reduction in cell growth at 30 uM incubated for 72 hrs by MTT assay relative to control; format: functional; details: A-375, 72 h, read-out: GI
[21] = test system: A-431; assay: Cytotoxicity against human A431 cells assessed as reduction in cell growth at 100 uM incubated for 72 hrs by MTT assay relative to control; format: functional; details: A-431, 72 h, read-out: GI; outline: as §1
[22] = test system: A-375; assay: Cytotoxicity against human A375 cells assessed as reduction in cell growth at 10 uM incubated for 72 hrs by MTT assay relative to control; format: functional; details: A-375, 72 h, read-out: GI; outline: as §1
[23] = test system: A-431; assay: Cytotoxicity against human A431 cells assessed as reduction in cell growth at 1 uM incubated for 72 hrs by MTT assay relative to control; format: functional; details: A-431, 72 h, read-out: GI; outline: as §1
[24] = test system: HeLa; assay: Cytotoxicity against human HeLa cells assessed as reduction in cell growth at 10 uM incubated for 72 hrs by MTT assay relative to control; format: functional; details: read-out: GI; outline: as §1
[25] = test system: MCF7; assay: Induction of apoptosis in human MCF7 cells assessed as downregulation of c-Jun protein expression 100 nM to 3 uM incubated for 48 hrs by immunoblot method; format: functional, cell-based
Outline: (§2)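 MCF7 cells seeded at 1.25×10^5 per well in six-well plates and treated at 100 nM–3 μM for 48 h per legend (72 h per methods note). Lysed in 2X SDS buffer and sonicated; protein quantified by BCA. 20–25 µg run on 12% SDS gels and transferred to PVDF. Blocked in 5% BSA/TBST, primary antibodies overnight, secondary 1 h, ECL detection, β-actin as loading control.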

[26] = test system: MCF7; assay: Induction of apoptosis in human MCF7 cells assessed as effect on pro-caspase-3 expression at 100 nM to 3 uM incubated for 48 hrs by immunoblot method; format: functional, cell-based; outline: as §2
[27] = test system: MCF7; assay: Antiproliferative activity against human MCF7 cells assessed as induction of cell death at 100 nM to 3 uM incubated for 48 hrs by propidium iodide based flow cytometry; format: functional
Outline: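 MCF7 cells in DMEM with 10% FBS at 37 °C, 5% CO2, 30,000 cells/well in six-well plates, exposed to 100 nM, 300 nM, 1 μM or 3 μM (0.1% DMSO vehicle) for 48 h per legend (72 h per methods note). Harvested, washed in PBS, stained with propidium iodide (5 μg/mL) 20 min at 4 °C, and % dead cells read by flow cytometry against DMSO control.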

[28] = test system: MCF7; assay: Induction of apoptosis in human MCF7 cells assessed as effect on PARP1 protein expression at 100 nM to 3 uM incubated for 48 hrs by immunoblot method; format: functional, cell-based; outline: as §2
[29] = test system: MCF7; assay: Induction of apoptosis in human MCF7 cells assessed as reduction in Bcl2 protein expression at 100 nM to 3 uM incubated for 48 hrs by immunoblot method; format: functional, cell-based; outline: as §2
[30] = test system: MCF7; assay: Induction of apoptosis in human MCF7 cells assessed as downregulation of JNK1 protein expression at 100 nM to 3 uM incubated for 48 hrs by immunoblot method; format: functional, cell-based; outline: as §2
[31] = test system: MCF7; assay: Cytotoxicity against human MCF7 cells assessed as reduction in cell growth at 100 nM to 3 uM incubated for 72 hrs by MTT assay; format: functional, cell-based; outline: as §1
[32] = test system: MCF7; assay: Induction of apoptosis in human MCF7 cells assessed as increase in Bax protein expression at 100 nM to 3 uM incubated for 48 hrs by immunoblot method; format: functional, cell-based; outline: as §2
[33] = test system: MCF7; assay: Antiproliferative activity against human MCF7 cells assessed as inhibition of colony formation at 100 nM to 3 uM incubated for 21 days with every 72 hrs media was change treatment by crystal violet staining based assay; format: functional, cell-based
Outline: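 MCF7 cells seeded at 500 cells/well (legend: 1200/well) in six-well plates, left to adhere overnight, then dosed at 100 nM–3 μM. Medium and compound renewed every 72 h over 21 days. Colonies washed with PBS, fixed in 3.7% formaldehyde 20 min, stained with 0.4% crystal violet, rinsed in PBS, then counted.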

Row | Compound | inhibition of growth at 10 µM [1] | inhibition of growth at 100 µM [2] | inhibition of growth at 30 µM [3] | IC50 [4] | inhibition of growth at 3 µM [5] | inhibition of growth at 1 µM [6] | inhibition of growth at 1 µM [7] | inhibition of growth at 100 µM [8] | IC50 [9] | IC50 [10] | inhibition of growth at 3 µM [11] | inhibition of growth at 30 µM [12] | IC50 [13] | inhibition of growth at 1 µM [14] | inhibition of growth at 30 µM [15] | inhibition of growth at 10 µM [16] | inhibition of growth at 100 µM [17] | inhibition of growth at 3 µM [18] | inhibition of growth at 3 µM [19] | inhibition of growth at 30 µM [20] | further results
1 | N/C(=N\NC(=S)N1CCN(c2ccccn2)CC1)c1ccccn1 | 69% | 68.3% | 78.9% | 700 nM | 24.4% | 16.7% | 70% | 86.8% | 4300 nM | 13700 nM | 45.8% | 65.3% | 8600 nM | 36% | 74.9% | 46.4% | 85.6% | 73.7% | 37.2% | 81% | inhibition of growth at 100 µM [21]: 91.9%; inhibition of growth at 10 µM [22]: 74.4%; inhibition of growth at 1 µM [23]: 11.6%; inhibition of growth at 10 µM [24]: 56.1%
2 | N/C(=N\NC(=S)N1CCCC1)c1ccc(F)cn1 | 78.7% | 73% | 81.2% | 860 nM | 77.7% | 62.8% | 57.9% | 86.6% | 1000 nM | 900 nM | 72.2% | 60.6% | 1800 nM | 51% | 83.3% | 54.5% | 85.4% | 81.8% | 52.6% | 83.2% | Activity [25]: Dose-dependent effect; Activity [26]: Active; Activity [27]: Dose-dependent effect; Activity [28]: Active; Activity [29]: Active; Activity [30]: Dose-dependent effect; Activity [31]: Dose-dependent effect; Activity [32]: Active; inhibition [33]: Dose-dependent effect; inhibition of growth at 100 µM [21]: 85.6%; inhibition of growth at 10 µM [22]: 82.3%; inhibition of growth at 1 µM [23]: 50.7%; inhibition of growth at 10 µM [24]: 72.7%
3 | Cc1ccnc(/C(N)=N/NC(=S)N2CCCC2)c1 | 71.2% | 87.7% | 86.4% | 720 nM | 52.1% | 25.9% | 69% | 88.8% | 900 nM | 1200 nM | 63% | 82.2% | 1900 nM | 49% | 84.2% | 63.6% | 88.1% | 80% | 57.7% | 87.9% | inhibition of growth at 100 µM [21]: 86.9%; inhibition of growth at 10 µM [22]: 86%; inhibition of growth at 1 µM [23]: 58.5%; inhibition of growth at 10 µM [24]: 67%
4 | N/C(=N\NC(=S)N1CCCC1)c1ccccn1 | 77.2% | 74.9% | 84.5% | 600 nM | 38.5% | 24.7% | 65.7% | 87.8% | 1700 nM | 3600 nM | 70.9% | 54.6% | 6200 nM | 45.9% | 85.2% | 51.7% | 89.1% | 80% | 49.8% | 86% | inhibition of growth at 100 µM [21]: 83.8%; inhibition of growth at 10 µM [22]: 83.9%; inhibition of growth at 1 µM [23]: 39.8%; inhibition of growth at 10 µM [24]: 63.5%
5 | Cc1cccc(/C(N)=N/NC(=S)N2CCSCC2)n1 | 53.2% | 46.8% | 85.3% | 1400 nM | 54.6% | 46.5% | 47.2% | 77.4% | 2600 nM | > 100000 nM | 51.7% | 38.6% | 1800 nM | 7.3% | 64.5% | 22.5% | 81.6% | 60.1% | 20.6% | 73.1% | inhibition of growth at 100 µM [21]: 80.7%; inhibition of growth at 10 µM [22]: 62.6%; inhibition of growth at 1 µM [23]: 42.8%; inhibition of growth at 10 µM [24]: 67.6%
6 | Cc1cccc(/C(N)=N/NC(=S)N2CCCC2)n1 | 67.6% | 61.8% | 74.5% | 2900 nM | 56.8% | 8.7% | 13.6% | 66.3% | 4000 nM | 61800 nM | 47.2% | 40.1% | 2700 nM | 17.4% | 72.2% | 38.2% | 80.1% | 51.3% | 26.6% | 60.8% | inhibition of growth at 100 µM [21]: 86.8%; inhibition of growth at 10 µM [22]: 55.9%; inhibition of growth at 1 µM [23]: 21%; inhibition of growth at 10 µM [24]: 79.2%
